Source: ChEMBL document CHEMBL5653631, “A Potent and Selective ULK1 Inhibitor Suppresses Autophagy and Sensitizes Cancer Cells to Nutrient Stress” (iScience, 2018)
Blank lines part the entries; values can stand above or below the compound they belong to.

Columns and labels:
[1] = target: Calcium/calmodulin-dependent protein kinase type II subunit alpha (Homo sapiens) (UniProt Q9UQM7); assay: Inhibition of human recombinant CaMK2a at 500 nM related to control ULK1
[2] = target: T1, NUAK family SNF1-like kinase 1 (Homo sapiens) (UniProt O60285); assay: Inhibition of human recombinant NuaK1 at 500 nM related to control ULK1
T1 sequence (whole entry): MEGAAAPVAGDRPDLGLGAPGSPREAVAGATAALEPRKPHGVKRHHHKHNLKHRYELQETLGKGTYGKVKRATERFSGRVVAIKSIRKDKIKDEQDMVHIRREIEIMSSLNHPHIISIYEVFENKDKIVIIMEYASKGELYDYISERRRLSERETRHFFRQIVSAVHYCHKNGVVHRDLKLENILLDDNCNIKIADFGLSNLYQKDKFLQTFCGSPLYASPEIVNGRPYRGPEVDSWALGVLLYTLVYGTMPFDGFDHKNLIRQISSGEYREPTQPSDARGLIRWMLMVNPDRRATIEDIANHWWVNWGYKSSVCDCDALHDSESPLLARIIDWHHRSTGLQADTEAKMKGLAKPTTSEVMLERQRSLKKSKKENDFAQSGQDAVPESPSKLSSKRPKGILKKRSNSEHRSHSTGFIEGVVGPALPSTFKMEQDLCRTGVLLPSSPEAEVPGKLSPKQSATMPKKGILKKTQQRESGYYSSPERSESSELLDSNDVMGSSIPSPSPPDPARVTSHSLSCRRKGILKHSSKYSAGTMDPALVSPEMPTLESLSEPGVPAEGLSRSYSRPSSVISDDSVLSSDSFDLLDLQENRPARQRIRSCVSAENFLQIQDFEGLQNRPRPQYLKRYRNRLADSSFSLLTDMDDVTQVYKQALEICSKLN

[3] = target: Serine/threonine-protein kinase PLK2 (Homo sapiens) (UniProt Q9NYY3); assay: Inhibition of human recombinant PLK2 at 15 nM in presence of ATP by radiometric assay relative to control
Chain of Serine/threonine-protein kinase PLK2 (Homo sapiens) (Q9NYY3 whole entry, looked up): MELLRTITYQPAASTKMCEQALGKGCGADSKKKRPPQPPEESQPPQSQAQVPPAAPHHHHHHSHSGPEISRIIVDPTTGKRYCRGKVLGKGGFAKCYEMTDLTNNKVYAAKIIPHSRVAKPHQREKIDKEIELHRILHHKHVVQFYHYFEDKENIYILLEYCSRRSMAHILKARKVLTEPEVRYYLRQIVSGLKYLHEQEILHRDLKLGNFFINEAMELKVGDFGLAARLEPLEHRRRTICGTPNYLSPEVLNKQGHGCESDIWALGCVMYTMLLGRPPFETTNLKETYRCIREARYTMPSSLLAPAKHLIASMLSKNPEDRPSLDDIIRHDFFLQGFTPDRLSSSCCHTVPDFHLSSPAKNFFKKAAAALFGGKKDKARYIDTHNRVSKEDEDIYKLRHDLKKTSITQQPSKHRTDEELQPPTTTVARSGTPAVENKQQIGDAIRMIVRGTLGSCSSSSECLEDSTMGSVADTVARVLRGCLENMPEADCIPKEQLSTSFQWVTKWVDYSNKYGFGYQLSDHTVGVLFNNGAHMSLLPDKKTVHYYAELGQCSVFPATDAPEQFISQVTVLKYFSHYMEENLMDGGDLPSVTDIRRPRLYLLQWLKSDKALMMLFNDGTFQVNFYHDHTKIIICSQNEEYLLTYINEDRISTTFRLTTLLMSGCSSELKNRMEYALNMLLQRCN

[4] = target: Tyrosine-protein kinase ABL2 (Homo sapiens) (UniProt P42684); assay: Inhibition of human recombinant ABL2 at 40 nM in presence of ATP by radiometric assay relative to control
Chain of Tyrosine-protein kinase ABL2 (Homo sapiens) (P42684 whole entry): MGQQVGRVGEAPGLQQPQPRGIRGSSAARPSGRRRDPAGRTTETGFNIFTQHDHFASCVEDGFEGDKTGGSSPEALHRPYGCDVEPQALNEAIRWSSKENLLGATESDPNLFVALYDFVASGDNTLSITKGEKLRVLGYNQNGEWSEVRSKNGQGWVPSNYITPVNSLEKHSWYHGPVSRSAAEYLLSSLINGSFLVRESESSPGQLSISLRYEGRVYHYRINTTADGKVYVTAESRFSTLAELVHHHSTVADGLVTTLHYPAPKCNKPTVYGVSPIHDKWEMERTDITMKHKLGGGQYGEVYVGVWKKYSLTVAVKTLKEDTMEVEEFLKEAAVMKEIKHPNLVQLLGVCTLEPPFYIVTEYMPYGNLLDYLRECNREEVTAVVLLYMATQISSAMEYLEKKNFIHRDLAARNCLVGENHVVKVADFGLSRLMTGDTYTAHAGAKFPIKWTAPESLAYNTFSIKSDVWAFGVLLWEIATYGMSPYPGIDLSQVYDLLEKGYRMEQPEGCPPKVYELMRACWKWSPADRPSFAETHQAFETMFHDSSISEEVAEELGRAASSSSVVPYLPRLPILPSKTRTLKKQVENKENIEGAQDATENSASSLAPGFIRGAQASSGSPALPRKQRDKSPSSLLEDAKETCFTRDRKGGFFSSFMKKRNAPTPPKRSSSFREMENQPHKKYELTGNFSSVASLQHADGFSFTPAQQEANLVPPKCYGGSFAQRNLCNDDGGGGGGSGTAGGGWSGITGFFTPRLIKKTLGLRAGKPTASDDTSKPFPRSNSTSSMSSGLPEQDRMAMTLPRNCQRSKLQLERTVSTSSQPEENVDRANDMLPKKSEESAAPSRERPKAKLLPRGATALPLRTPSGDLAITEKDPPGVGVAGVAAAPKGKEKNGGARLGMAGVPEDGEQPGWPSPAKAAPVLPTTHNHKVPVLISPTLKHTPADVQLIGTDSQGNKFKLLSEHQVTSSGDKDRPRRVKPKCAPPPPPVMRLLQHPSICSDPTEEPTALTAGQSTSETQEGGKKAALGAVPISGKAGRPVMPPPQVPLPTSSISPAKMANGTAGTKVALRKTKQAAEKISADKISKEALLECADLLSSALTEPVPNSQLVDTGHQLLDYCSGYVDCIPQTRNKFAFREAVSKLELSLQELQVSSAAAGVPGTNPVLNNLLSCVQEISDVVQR
Summary of the method: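 Panel of 327 recombinant human kinases in radiometric activity assays, each screened in duplicate at a single inhibitor concentration; percent activity remaining relative to vehicle control, percent inhibition taken as 100 minus activity remaining.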

[5] = target: T2, Eukaryotic translation initiation factor 2-alpha kinase 3 (Homo sapiens) (UniProt Q9NZJ5); assay: Inhibition of human recombinant PEK at 40 nM related to control ULK1
T2 sequence (whole entry): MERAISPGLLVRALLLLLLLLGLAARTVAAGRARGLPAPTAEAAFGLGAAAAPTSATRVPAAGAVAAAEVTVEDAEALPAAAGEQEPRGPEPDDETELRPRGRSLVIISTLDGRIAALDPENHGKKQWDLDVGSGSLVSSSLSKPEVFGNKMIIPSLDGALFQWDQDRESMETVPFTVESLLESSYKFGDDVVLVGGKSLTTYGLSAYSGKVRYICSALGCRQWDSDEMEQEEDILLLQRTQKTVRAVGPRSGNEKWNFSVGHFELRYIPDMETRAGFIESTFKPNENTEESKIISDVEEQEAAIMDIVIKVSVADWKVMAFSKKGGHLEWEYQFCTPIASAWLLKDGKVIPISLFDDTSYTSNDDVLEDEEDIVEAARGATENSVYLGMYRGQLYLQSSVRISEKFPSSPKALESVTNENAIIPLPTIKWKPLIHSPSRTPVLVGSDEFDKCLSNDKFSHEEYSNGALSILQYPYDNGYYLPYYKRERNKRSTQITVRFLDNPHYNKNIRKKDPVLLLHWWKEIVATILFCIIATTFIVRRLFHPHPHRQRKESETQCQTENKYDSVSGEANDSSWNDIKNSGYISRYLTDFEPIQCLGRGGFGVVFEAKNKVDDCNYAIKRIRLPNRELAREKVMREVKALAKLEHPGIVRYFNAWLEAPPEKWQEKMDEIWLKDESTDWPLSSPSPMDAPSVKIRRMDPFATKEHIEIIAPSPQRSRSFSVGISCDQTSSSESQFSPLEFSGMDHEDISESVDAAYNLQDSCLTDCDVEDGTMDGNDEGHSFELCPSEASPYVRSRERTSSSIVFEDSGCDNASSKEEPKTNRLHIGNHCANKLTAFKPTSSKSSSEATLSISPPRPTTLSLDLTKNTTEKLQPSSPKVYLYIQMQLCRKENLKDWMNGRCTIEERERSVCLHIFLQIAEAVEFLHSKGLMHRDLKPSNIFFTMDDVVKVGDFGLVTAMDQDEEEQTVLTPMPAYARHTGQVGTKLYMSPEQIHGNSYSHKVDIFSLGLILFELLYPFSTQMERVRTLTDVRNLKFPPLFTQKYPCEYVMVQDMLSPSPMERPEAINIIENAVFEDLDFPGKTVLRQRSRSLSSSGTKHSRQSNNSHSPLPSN

[6] = target: T3, Serine/threonine-protein kinase Sgk1 (Homo sapiens) (UniProt O00141); assay: Inhibition of human recombinant SGK1 at 40 nM related to control ULK1
T3 sequence (whole entry): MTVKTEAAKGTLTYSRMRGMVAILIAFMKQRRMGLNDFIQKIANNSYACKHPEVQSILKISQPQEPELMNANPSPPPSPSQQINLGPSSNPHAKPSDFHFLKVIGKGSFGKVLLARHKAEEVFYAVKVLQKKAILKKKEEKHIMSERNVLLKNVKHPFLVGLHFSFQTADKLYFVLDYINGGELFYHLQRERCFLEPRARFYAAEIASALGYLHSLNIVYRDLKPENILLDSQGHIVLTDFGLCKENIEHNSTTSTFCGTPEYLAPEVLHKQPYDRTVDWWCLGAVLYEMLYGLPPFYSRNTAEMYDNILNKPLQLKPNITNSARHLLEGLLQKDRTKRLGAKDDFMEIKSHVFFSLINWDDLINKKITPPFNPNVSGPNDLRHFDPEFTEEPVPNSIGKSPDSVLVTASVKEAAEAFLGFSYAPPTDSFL

Chain of Calcium/calmodulin-dependent protein kinase type II subunit alpha (Homo sapiens) (Q9UQM7 whole entry): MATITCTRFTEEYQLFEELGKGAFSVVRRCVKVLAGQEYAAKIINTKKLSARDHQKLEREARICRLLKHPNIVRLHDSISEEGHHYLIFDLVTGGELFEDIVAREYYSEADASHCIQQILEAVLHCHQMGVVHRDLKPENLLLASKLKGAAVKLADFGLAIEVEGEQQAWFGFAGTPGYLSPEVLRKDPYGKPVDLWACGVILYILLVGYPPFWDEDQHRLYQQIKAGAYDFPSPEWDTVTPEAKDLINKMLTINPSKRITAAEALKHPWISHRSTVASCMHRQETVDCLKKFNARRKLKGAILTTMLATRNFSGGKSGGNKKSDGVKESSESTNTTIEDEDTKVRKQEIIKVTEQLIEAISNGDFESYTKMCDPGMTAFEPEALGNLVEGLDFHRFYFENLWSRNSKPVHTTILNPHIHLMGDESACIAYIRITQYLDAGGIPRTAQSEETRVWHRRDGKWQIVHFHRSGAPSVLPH

fold change (FC) [1]: 0
fold change (FC) [2]: 0.96
Compound: CNC(=O)c1ccccc1Oc1nc(Nc2cc(OC)c(OC)c(OC)c2)ncc1Br

inhibition [3]: 4%
Compound: CC(C)[C@H](NC(=O)c1cc(-c2cnn3cc(-c4ccc(OCCN5CCCCC5)cc4)cnc23)cs1)C(F)(F)F

inhibition [4]: 7%
fold change (FC) [5]: 0
fold change (FC) [6]: 0.1
Compound: O=C(N[C@@H](C1CC1)C(F)(F)F)c1cc(-c2cnn3cc(-c4ccc(F)cc4)cnc23)cs1
